Data on 22 compounds can be found in ChEMBL document CHEMBL1177649, “Synthesis and structure-affinity relationships of novel small molecule natural product derivatives capable of discriminating between serotonin 5-HT1A, 5-HT2A, 5-HT2C receptor subtypes” (Bioorg Med Chem, 2010).

Bounds are passed on as bounds.

Common to all, as to type: cell-based
Experiment [1] has as its target T1, 5-hydroxytryptamine receptor 2C (Homo sapiens) (UniProt P28335).
T1 sequence (whole entry): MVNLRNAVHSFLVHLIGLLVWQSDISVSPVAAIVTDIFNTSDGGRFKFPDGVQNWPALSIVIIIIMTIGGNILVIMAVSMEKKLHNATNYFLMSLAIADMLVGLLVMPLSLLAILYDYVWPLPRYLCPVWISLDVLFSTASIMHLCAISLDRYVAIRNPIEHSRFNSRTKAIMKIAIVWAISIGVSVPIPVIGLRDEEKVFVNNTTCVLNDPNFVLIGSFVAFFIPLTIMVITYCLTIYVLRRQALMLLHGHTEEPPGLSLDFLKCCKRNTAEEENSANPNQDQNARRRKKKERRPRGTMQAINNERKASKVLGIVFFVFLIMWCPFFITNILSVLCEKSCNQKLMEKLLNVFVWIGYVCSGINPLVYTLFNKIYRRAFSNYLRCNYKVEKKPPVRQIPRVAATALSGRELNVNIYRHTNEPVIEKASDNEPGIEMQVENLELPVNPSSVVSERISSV
The experiment can be described thus: Displacement of [3H]mesulergine from human cloned 5HT2C receptor expressed in HEK293 cells at 3 uM after 90 mins by liquid scintillation counting. In short, it runs like this:
(§1)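 Crude membranes from HEK293 cells stably expressing the receptor (G418 selection) in 50 mM Tris, pH 7.4. Radioligand targeted at ~500 pM. Compound added from a 3 mM DMSO stock diluted 1:1000. Nonspecific binding defined with 5 μM NAN-190 (5-HT1A) or 5 μM mianserin (5-HT2C). Incubated ≥90 min at 25°C, then filtered through PEI-soaked GF/C filters. Percent displacement of specific binding; triplicates, 3–4 experiments.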
(In a radioligand displacement assay an active substance lowers the binding of a labelled ligand.)

Experiment [2] addresses T2, 5-hydroxytryptamine receptor 2A (Homo sapiens, UniProt P28223). The experiment can be described thus: Displacement of [3H]methylspiperone from human cloned 5HT2A receptor expressed in HEK293 cells at 3 uM after 90 mins by liquid scintillation counting. In short, it runs like this: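 Crude membranes from HEK293 cells stably expressing the receptor (calcium phosphate transfection, G418-selected clones), in 50 mM Tris pH 7.4. Single-point screen: 3 mM DMSO stock diluted 1:1000. Radioligand targeted at about 500 pM, nonspecific binding defined by 5 μM mianserin. Incubated at least 90 min at 25°C, then filtered on PEI-soaked GF/C filters and washed cold. Percent specific displacement, triplicates, 3–4 experiments.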

Experiment [3] has as its target T3, 5-hydroxytryptamine receptor 1A (Homo sapiens) (UniProt P08908).
T3 sequence (whole entry): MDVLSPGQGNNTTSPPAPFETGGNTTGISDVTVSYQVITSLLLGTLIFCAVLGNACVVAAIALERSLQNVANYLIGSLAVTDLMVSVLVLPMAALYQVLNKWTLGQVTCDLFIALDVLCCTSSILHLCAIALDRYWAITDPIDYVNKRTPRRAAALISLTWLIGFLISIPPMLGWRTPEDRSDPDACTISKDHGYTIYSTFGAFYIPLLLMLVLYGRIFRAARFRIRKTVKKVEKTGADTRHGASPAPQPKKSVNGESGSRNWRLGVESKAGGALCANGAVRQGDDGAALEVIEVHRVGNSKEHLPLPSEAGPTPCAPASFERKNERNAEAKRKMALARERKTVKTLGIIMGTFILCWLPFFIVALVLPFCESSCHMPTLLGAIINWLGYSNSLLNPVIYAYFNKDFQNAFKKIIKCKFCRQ
The experiment can be described thus: Displacement of [3H]MPPF from human cloned 5HT1A receptor expressed in HEK293 cells at 3 uM after 90 mins by liquid scintillation counting. The essentials: as §1

Experiment [4] addresses T2, 5-hydroxytryptamine receptor 2A. The experiment can be described thus: Displacement of [3H]methylspiperone from human cloned 5HT2A receptor expressed in HEK293 cells after 90 mins by liquid scintillation counting. The essentials: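 Nonspecific binding defined with 5 μM mianserin. Compounds in DMSO or DMSO:0.01 N HCl, non-aqueous solvent ≤1:300. Incubated ≥90 min at 25°C, then filtered. Ki from IC50 by Cheng-Prusoff, with the curve bottom fixed at zero for partial displacement. Geometric mean ± SD of 3–4 experiments in triplicate.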

In experiment [5] the target is T4, 5-hydroxytryptamine receptor 2C (Homo sapiens, UniProt P28335).
T4 sequence (P28335 whole entry): T1 sequence (whole entry)
The experiment can be described thus: Displacement of [3H]mesulergine from human cloned 5HT2C receptor expressed in HEK293 cells after 90 mins by liquid scintillation counting.

T2 sequence (P28223 whole entry): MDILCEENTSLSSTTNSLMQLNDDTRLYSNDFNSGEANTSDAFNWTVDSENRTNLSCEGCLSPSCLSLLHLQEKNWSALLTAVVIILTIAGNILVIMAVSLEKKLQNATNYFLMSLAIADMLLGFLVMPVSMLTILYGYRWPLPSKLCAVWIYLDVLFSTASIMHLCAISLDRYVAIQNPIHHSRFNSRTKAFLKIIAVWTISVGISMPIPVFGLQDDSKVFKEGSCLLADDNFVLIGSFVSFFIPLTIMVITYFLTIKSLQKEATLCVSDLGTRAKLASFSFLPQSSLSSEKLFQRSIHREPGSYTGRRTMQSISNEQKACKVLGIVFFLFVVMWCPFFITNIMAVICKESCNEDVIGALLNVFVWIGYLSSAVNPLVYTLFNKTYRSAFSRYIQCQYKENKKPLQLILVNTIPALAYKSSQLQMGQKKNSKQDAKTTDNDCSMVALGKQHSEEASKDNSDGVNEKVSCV

Regarding `CN1C(=N)NC(=O)/C1=C\c1c[nH]c2cc(Cl)ccc12`, the Activity came out at 0% in experiment [1], 0% in experiment [2] and 1% in experiment [3].

By Ki is commonly meant a measure of affinity in units of concentration, obtained from inhibition or displacement. A high value points to lower affinity. `O=C(Nc1cccnc1)N1CCc2ccccc21` came in with a Ki in experiment [4] of over 10000 nM.

As for `CN1C(=N)NC(=O)/C1=C\c1c[nH]c2cc(Cl)c(Cl)cc12`, the Activity is 10% in experiment [1], 0% in experiment [2] and 4% in experiment [3].

Turning to `Cc1ncccc1Oc1ccc(NC(=O)N2CCc3cc(I)ccc32)cn1`, the affinity in experiment [5] corresponds to a Ki of 3.2 nM. That is a single-digit nanomolar value.

Regarding `CN1C(=N)N(C)/C(=C/c2c[nH]c3ccc(Cl)cc23)C1=O`, the Activity in experiment [1] is 43%; in experiment [2], 22%; in experiment [3], 9%.

As for `Cc1ncccc1Oc1ccc(NC(=O)N2CCc3cc(Br)ccc32)cn1`, the figures for the inhibition constant Ki in experiment [4] and in experiment [5] were 3980 nM and 3.2 nM, respectively.

Turning to `CN1C(=N)N(C)/C(=C/c2c[nH]c3cc(Cl)c(Cl)cc23)C1=O`, the results for the Activity in experiment [1], in experiment [2] and in experiment [3] were 79%, 12% and 0%, respectively. This compound registered an inhibitory constant (Ki) in experiment [5] of 46 nM.

As for `CCN1C(=N)N(C)/C(=C\c2c[nH]c3ccc(I)cc23)C1=O`, the Activity in experiment [1] was 46%; in experiment [2], 35%; in experiment [3], 15%.

`CN1C(=N)NC(=O)/C1=C\c1c[nH]c2ccc(Br)cc12`: the Activity came to 0% in experiment [1], 0% in experiment [2] and 6% in experiment [3].

In the case of `CN1C(=N)N(C)/C(=C/c2c[nH]c3ccc(F)cc23)C1=O`, the Activity in experiment [1] stood at 0%; in experiment [2] it was 10%; in experiment [3], 4%.

As for `CCN1C(=N)N(C)/C(=C/c2c[nH]c3cc(Br)ccc23)C1=O`, the Activity in experiment [1] worked out at 49%; in experiment [2], 0%; in experiment [3] it was 0%.

`O=C(Nc1cccnc1)N1CCc2cc(I)c(Cl)cc21`: in experiment [5], the Ki was found to be 3.2 nM.

Consider `Cc1cc2c(cc1I)N(C(=O)Nc1cccnc1)CC2`, for which affinity in experiment [5] was put at a Ki of 3.2 nM.

As for `CN1C(=N)NC(=O)/C1=C\c1c[nH]c2ccccc12`, the results for the Activity in experiment [1], in experiment [2] and in experiment [3] were 6%, 0% and 0%, respectively.

Consider `CN1C(=N)NC(=O)/C1=C\c1c[nH]c2cc(F)ccc12`, for which the Activity in experiment [1] turned out to be 1%; in experiment [2] it was 6%; in experiment [3], 0%.

`CN1C(=N)N(C)/C(=C/c2c[nH]c3cc(Br)ccc23)C1=O` gave a Ki in experiment [5] of 2200 nM.

Take `CN1C(=N)NC(=O)/C1=C\c1c[nH]c2ccc(Cl)cc12`: the Activity came out at 0% in experiment [1], 9% in experiment [2] and 9% in experiment [3].

As for `CCN1C(=N)N(C)/C(=C\c2c[nH]c3ccc(Br)cc23)C1=O`, the Activity stood at 18% in experiment [1], 9% in experiment [2] and 0% in experiment [3].

Regarding `CN1C(=N)NC(=O)/C1=C\c1c[nH]c2ccc(F)cc12`, the Activity is 19% in experiment [1], 0% in experiment [2] and 0% in experiment [3].

For the compound `CN1C(=N)N(C)/C(=C/c2c[nH]c3ccc(Br)cc23)C1=O`, the values for the Activity in experiment [1], in experiment [2] and in experiment [3] were 64%, 37% and 18%, respectively.

Take `CN1C(=N)N(C)/C(=C/c2c[nH]c3cc(Cl)ccc23)C1=O`: the Activity in experiment [1] was determined as 49%; in experiment [2] it was 0%; in experiment [3] it was 3%. Moreover, the Ki in experiment [5] was determined as 166 nM.

Regarding `CN1C(=N)N(C)/C(=C/c2c[nH]c3cc(F)ccc23)C1=O`, the values for the Activity in experiment [1], in experiment [2] and in experiment [3] were 0%, 79% and 2%, respectively. Also, affinity in experiment [4] was put at a Ki of 235 nM.
